From PMC2164977 (The Journal of Cell Biology, 1999)
One block for each compound: values may come before it. Non-standard residues stand in square brackets, D forms with d. Residues, ends and D or L forms follow the SMILES beside them. *: point of attachment. Sta = CC(C)C[C@H](N)[C@@H](O)CC(=O)O; Isovaleryl = CC(C)CC(=O)*

Key:
[1] = system: degradation activity of chloroplast extract (ATP-dependent, soluble metallopeptidase activity); assay: Degradation assay with chloroplast extract; assay type: biochemical; details: for effect on subfragment degradation in chloroplast extract: 30 min incubation, not shown
[2] = biological target: SPP in chloroplast extract (Pisum sativum, UniProt Q40983); assay: Conversion of transit peptide to subfragment in chloroplast extract; assay type: biochemical
Sequence of SPP in chloroplast extract (Q40983 143-1257): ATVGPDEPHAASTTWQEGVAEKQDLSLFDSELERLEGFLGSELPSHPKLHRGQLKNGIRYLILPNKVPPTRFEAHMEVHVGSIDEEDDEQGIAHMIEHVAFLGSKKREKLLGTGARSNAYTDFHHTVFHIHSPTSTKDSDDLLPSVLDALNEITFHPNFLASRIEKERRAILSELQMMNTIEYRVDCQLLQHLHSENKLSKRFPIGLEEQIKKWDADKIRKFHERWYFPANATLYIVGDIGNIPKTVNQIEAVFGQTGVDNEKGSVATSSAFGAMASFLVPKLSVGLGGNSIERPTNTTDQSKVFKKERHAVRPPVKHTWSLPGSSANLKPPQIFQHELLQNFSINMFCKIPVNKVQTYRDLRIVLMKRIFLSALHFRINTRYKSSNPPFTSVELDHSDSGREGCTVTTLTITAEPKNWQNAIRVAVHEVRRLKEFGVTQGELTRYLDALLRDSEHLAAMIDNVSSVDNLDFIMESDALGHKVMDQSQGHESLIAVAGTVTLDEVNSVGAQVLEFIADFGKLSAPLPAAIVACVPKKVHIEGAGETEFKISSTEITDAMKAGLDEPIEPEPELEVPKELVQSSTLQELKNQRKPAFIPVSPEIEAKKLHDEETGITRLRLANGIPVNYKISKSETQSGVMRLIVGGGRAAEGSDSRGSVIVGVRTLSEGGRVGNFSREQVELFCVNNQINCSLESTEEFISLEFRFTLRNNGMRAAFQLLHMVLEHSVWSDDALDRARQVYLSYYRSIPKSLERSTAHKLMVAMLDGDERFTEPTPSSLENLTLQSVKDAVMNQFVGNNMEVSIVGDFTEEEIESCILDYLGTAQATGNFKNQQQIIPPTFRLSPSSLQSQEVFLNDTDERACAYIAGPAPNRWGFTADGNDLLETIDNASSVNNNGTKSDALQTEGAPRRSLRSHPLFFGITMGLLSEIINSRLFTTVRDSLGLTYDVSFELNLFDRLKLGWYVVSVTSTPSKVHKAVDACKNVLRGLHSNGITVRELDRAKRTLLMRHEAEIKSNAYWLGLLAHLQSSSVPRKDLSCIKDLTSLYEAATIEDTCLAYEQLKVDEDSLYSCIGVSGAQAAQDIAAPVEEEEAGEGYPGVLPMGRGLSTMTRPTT
How it was run: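 [35S]methionine-labeled FD transit peptide is made by 3 min cleavage of preFD on immobilized SPP, then frozen, cleared and dialyzed. It is incubated with chloroplast extract (1:1) in 25 mM Hepes-KOH pH 7.5 at 24°C for 30 min with 1,10-phenanthroline at 0.1–10 mM. Percent substrate remaining is quantified by tricine SDS-PAGE.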

[3] = biological target: T1, stromal processing peptidase (SPP) (Pisum sativum, UniProt Q40983); details: 10 mM NEM in binding assay; data not shown
T1 sequence (Q40983 143-1257): as above
How it was run: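 Recombinant biotin-tagged SPP from E. coli extract is captured on streptavidin magnetic beads. It is incubated 5 min at 24°C in 25 mM Hepes-KOH pH 7.5 with dialyzed [35S]methionine-labeled FD transit peptide or subfragment. Beads are washed twice in buffer, then eluted once with NaCl (0–1,000 mM), and the remaining material is released by boiling. Tricine SDS-PAGE, autoradiography and PhosphorImager quantification follow.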

[4] = biological target: T1, stromal processing peptidase (SPP); assay: Processing and transit peptide trimming by recombinant SPP; assay type: biochemical; details: not shown
How it was run: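 Time courses use reticulocyte-translated [35S]methionine precursors with biotin-tagged recombinant SPP (IPTG-induced E. coli, 30°C) bound to streptavidin magnetic beads. Reactions run in 25 mM Hepes-KOH pH 7.5, 2 mM PMSF, at 24°C, and are stopped by boiling in loading buffer. For preFD and preHSP21, 5 mM 1,10-phenanthroline is added at 2 or 5 min. Products are resolved by tricine SDS-PAGE and autoradiography.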

[5] = system: nonspecific protease activity in rabbit reticulocyte lysate; assay: Nonspecific protease activity of the reticulocyte lysate; assay type: biochemical; details: 2 mM PMSF, supernatant of preHSP21 processing reaction, 1 h at 24°C
How it was run: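 To check lysate protease, [35S]methionine-labeled preHSP21 from reticulocyte lysate is processed 30 min at 24°C by bead-immobilized SPP. The supernatant holding the transit peptide subfragment is removed and incubated 1 h at 24°C, without inhibitor or with 2 mM PMSF. Remaining subfragment is read out.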

FD transit peptide subfragment remaining after 30 min in chloroplast extract ([1]; 1 mM 1,10-phenanthroline, 24°C): 86%
effect on degradation of the subfragment in chloroplast extract ([1]; 5 mM 1,10-phenanthroline, 30 min): inhibited
degradation of FD transit peptide subfragment in chloroplast extract ([1]; 10 mM 1,10-phenanthroline, 30 min, 24°C): no degradation
FD transit peptide left after 30 min in chloroplast extract ([2]; 1 mM 1,10-phenanthroline, 24°C): 16%
FD transit peptide remaining after 30 min in chloroplast extract ([2]; 10 mM 1,10-phenanthroline, 24°C): 80%
sensitivity of SPP relative to the degradation activity ([2]; SPP less sensitive than degradation activity): about tenfold
Compound: c1cnc2c(c1)ccc1cccnc12 [1,10-phenanthroline]

Compound: CC(C)C[C@H](NC(=O)[C@H]1O[C@@H]1C(=O)O)C(=O)NCCCCN=C(N)N [E64]
effect on subfragment degradation in chloroplast extract ([1]; 100 μM inhibitor): None of these inhibitors significantly decreased

effect on interaction between SPP and FD transit peptide [3]: disrupted the interaction
effect on SPP cleavage of precursors [4]: inhibited
Compound: CCN1C(=O)C=CC1=O [NEM, N-ethylmaleimide]
effect on subfragment degradation in chloroplast extract ([1]; 10 mM inhibitor): None of these inhibitors significantly decreased

Compound: O=S(=O)(F)Cc1ccccc1 [PMSF]
effect on subfragment degradation in chloroplast extract ([1]; 10 mM inhibitor): None of these inhibitors significantly decreased
HSP21 transit peptide subfragment remaining [5]: ~90%

Compound: CC(C)CC(=O)N[C@H](C(=O)N[C@H](C(=O)N[C@@H](CC(C)C)[C@@H](O)CC(=O)N[C@@H](C)C(=O)N[C@@H](CC(C)C)[C@@H](O)CC(=O)O)C(C)C)C(C)C [pepstatin] (Isovaleryl-VV[Sta]A[Sta]-OH)
effect on subfragment degradation in chloroplast extract ([1]; 100 μM inhibitor): None of these inhibitors significantly decreased
